Activity calls are given as the source filed them. The calls are words filed in the database; no cut-off is given here.
Tests used:
M14 [1] = assay: Cytotoxicity against human M14 cells after 24 to 48 hrs by MTT assay; assay type: functional, cell-based
M14 [2] = assay: Induction of cell morphology impairment in human M14 cells at cytotoxic IC50 concentration by phase contrast microscopy; assay type: functional, cell-based
Method in brief: (§1)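 Logarithmically growing M14 cells plated at 10⁵ cells/mL, with compound added after 24 h and vehicle controls alongside. Followed by inverted phase-contrast time-lapse microscopy at 37 °C under 5% CO₂, images taken hourly for up to 72 h. Rounding, blebbing and detachment scored at 10, 24 and 48 h.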

HEK293 = assay: Cytotoxicity against transformed human HEK293 cells after 24 to 48 hrs by MTT assay; assay type: functional, cell-based
M14 [3] = assay: Induction of apoptosis in human M14 cells assessed as caspase-3 activation at supra cytotoxic IC50 concentration after 16 to 24 hrs by Western blot; assay type: functional, cell-based
M14 [4] = assay: Cell cycle arrest in human M14 cells assessed as accumulation at G2 phase at 3 uM after 24 hrs by flow cytometry; assay type: functional
Method in brief: (§2)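 Trypsinized, washed in PBS, stained in the dark at 4 °C for 30 min with 0.1% sodium citrate, 0.1% Triton X-100 and propidium iodide. Analyzed by FACScan flow cytometry. Phase distribution (G0/G1, S, G2/M) given as percentage of cells.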

M14 [5] = assay: Induction of apoptosis in human M14 cells at 1 to 5 uM after 24 hrs; assay type: functional, cell-based
M14 [6] = assay: Induction of cell morphology impairment in human M14 cells assessed as emergence of round and damaged cells at cytotoxic IC50 concentration after 10 hrs by phase contrast microscopy; assay type: functional, cell-based; method in brief: as §1
M14 [7] = assay: Cell cycle arrest in human M14 cells assessed as decrease in G0/G1 phase accumulation at 3 uM after 24 hrs by flow cytometry; assay type: functional; parameters: scale not given: the % may be the effect or the level left; method in brief: as §2
M14 [8] = assay: Induction of cell morphology impairment in human M14 cells assessed as cell detachment at cytotoxic IC50 concentration after 48 hrs by phase contrast microscopy
U-937 = assay: Cytotoxicity against human U937 cells after 24 to 48 hrs by MTT assay; assay type: functional, cell-based
M14 [9] = assay: Cell cycle arrest in human M14 cells assessed as accumulation at G2/M phase at 3 uM after 24 hrs by flow cytometry; assay type: functional, cell-based; method in brief: as §2
M14 [10] = assay: Increase in p53 expression in human M14 cells at 0.3 uM after 24 to 48 hrs by Western blot; assay type: functional, cell-based
Method in brief: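 M14 cells (1 × 10⁶ per flask) treated 24 and 48 h alongside untreated controls. Lysed in ice-cold Tris/NaCl/EDTA/1% Triton buffer with protease inhibitors. Equal protein run on 8-12% SDS-PAGE and blotted to nitrocellulose. Blocked in milk/Tween-TBS, anti-p53 overnight at 4 °C, HRP secondary, ECL detection. Cytoplasmic p53 read, with tubulin as reprobe.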

M14 [11] = assay: Induction of apoptosis in human M14 cells assessed as caspase-3 activation at 0.1 to 0.3 uM after 16 hrs by Western blot; assay type: functional, cell-based
Method in brief: (§3)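 M14 cells (1 × 10⁶ per flask) exposed 16 and 24 h, then lysed in ice-cold Triton lysis buffer with protease inhibitors. Equal protein run on 8-12% SDS-PAGE and blotted to nitrocellulose. Probed overnight at 4 °C for cleaved active caspase-3 subunits or PARP cleavage (85 kDa fragment), with HRP secondary and ECL read-out. Tubulin reprobe.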

M14 [12] = assay: Induction of apoptosis in human M14 cells assessed as PARP cleavage at 0.1 to 0.3 uM after 16 hrs by Western blot; assay type: functional, cell-based; method in brief: as §3
M14 [13] = assay: Effect on cell cycle progression in human M14 cells at 0.3 uM after 24 hrs by flow cytometry; assay type: functional, cell-based
Method in brief: (§4)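 M14 cells at 2,5 × 10⁵ cells/mL in 12-well plates, treated 24 h (vehicle controls run alongside). Cells were trypsinised, washed in PBS and stained with propidium iodide in 0.1% sodium citrate/0.1% Triton X-100 at 4 °C for 30 min in the dark. FACScan analysis gave the percentage of cells in G0/G1, S and G2/M. Hypodiploid nuclei were scored as apoptotic.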

M14 [14] = assay: Effect on cell cycle progression in human M14 cells at 1 uM after 24 hrs by flow cytometry; assay type: functional, cell-based; method in brief: as §4
M14 [15] = assay: Increase in p53 expression in human M14 cells at 3 uM after 24 to 48 hrs by Western blot; assay type: functional, cell-based
Method in brief: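 M14 cells (1 × 10⁶ per flask), treated for 24 and 48 h. Lysed in ice-cold 50 mM Tris, 150 mM NaCl, 10 mM EDTA, 1% Triton with protease inhibitors. Equal protein run on 8-12% SDS-PAGE and blotted to nitrocellulose. Cytoplasmic p53 probed overnight at 4 °C, detected by HRP secondary and ECL, with tubulin as loading reprobe.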

Compound	IC50 (M14 [1]) [µM]	IC50 (HEK293) [µM]	IC50 (U-937) [µM]	other results
COc1cc(CN2C(=O)[C@@H]3CS[C@]4(C(=O)Nc5ccc(C)cc54)N3C2=O)cc(OC)c1OC	2.4	2.04	2.06	Activity (M14 [2]): Active; Activity (M14 [3]): inactive; Activity (M14 [4]): 47%; Activity (M14 [5]): inactive; Activity (M14 [6]): Active; Activity (M14 [7]): 20%; Activity (M14 [8]): Active; Activity (M14 [9]): Active
Cc1ccc2c(c1)[C@@]1(SC[C@H]3C(=O)N(C4CCC(C)(C)CC4)C(=O)N31)C(=O)N2	19.1	16	12.5	
CN1C(=O)[C@]2(SC[C@H]3C(=O)N(Cc4ccc(Cl)cc4)C(=O)N32)c2ccccc21	2.47	2.11	2.91	
CN1C(=O)[C@]2(SC[C@H]3C(=O)N(C4CCC(C)(C)CC4)C(=O)N32)c2ccccc21	> 40	> 40	> 40	
COc1cc(CN2C(=O)[C@@H]3CS[C@]4(C(=O)N(C(=O)c5ccccc5)c5ccc(C)cc54)N3C2=O)cc(OC)c1OC	7.84	4.22	4.31	
Cc1ccc2c(c1)[C@@]1(SC[C@H]3C(=O)N(Cc4ccccc4)C(=O)N31)C(=O)N2	3.88	3.3	2.09	
COc1cc(CN2C(=O)[C@@H]3CS[C@]4(C(=O)N(C(=O)c5ccc(C)cc5)c5ccc(C)cc54)N3C2=O)cc(OC)c1OC	5.95	3.81	2.42	
CC1(C)CCC(N2C(=O)[C@@H]3CS[C@]4(C(=O)Nc5ccc(Br)cc54)N3C2=O)CC1	> 40	> 40	> 40	
CN1C(=O)[C@]2(SC[C@H]3C(=O)N(Cc4ccccc4)C(=O)N32)c2ccccc21	6.37	3.98	2.89	
COc1cc(CN2C(=O)[C@@H]3CS[C@]4(C(=O)N(C)c5ccccc54)N3C2=O)cc(OC)c1OC	7.66	6.01	5.7	
COc1cc(CN2C(=O)[C@@H]3CS[C@]4(C(=O)N(C(=O)c5ccc(Cl)cc5)c5ccc(C)cc54)N3C2=O)cc(OC)c1OC	8.14	4.71	3.11	
Cc1ccc(CN2C(=O)[C@@H]3CS[C@]4(C(=O)Nc5ccccc54)N3C2=O)cc1	13.3	4.53	5.91	
O=C1[C@@H]2CS[C@]3(C(=O)Nc4ccccc43)N2C(=O)N1Cc1ccc(Cl)cc1	0.53	0.44	0.87	Activity (M14 [2]): Active; Activity (M14 [10]): Active; Activity (M14 [6]): Active; Activity (M14 [8]): Active; Activity (M14 [11]): Active; Activity (M14 [12]): Active; Activity (M14 [13]): inactive; Activity (M14 [14]): inactive
O=C1[C@@H]2CS[C@]3(C(=O)Nc4ccc(Br)cc43)N2C(=O)N1Cc1ccccc1	12	8.48	7.58	
Cc1ccc2c(c1)[C@@]1(SC[C@H]3C(=O)N(Cc4ccc(Cl)cc4)C(=O)N31)C(=O)N2	6.65	3.88	3.31	Activity (M14 [15]): Active
O=C1[C@@H]2CS[C@]3(C(=O)Nc4ccc(Br)cc43)N2C(=O)N1Cc1ccc(Cl)cc1	7.06	7.13	5.01	
COc1cc(CN2C(=O)[C@@H]3CS[C@]4(C(=O)Nc5ccc(Br)cc54)N3C2=O)cc(OC)c1OC	11	9.31	5.02	
CCCC(=O)N1C(=O)[C@]2(SC[C@H]3C(=O)N(Cc4cc(OC)c(OC)c(OC)c4)C(=O)N32)c2cc(C)ccc21	7.4	4.42	4.1	
O=C1[C@@H]2CS[C@]3(C(=O)N(C(=O)c4ccccc4)c4ccccc43)N2C(=O)N1Cc1ccc(Cl)cc1	3.25	3.5	3.12	
Cc1ccc(CN2C(=O)[C@@H]3CS[C@]4(C(=O)Nc5ccc(Br)cc54)N3C2=O)cc1	10.2	7.61	6.23	
COc1cccc2c1C(=O)c1c(O)c3c(c(O)c1C2=O)C[C@@](O)(C(=O)CO)C[C@@H]3O[C@H]1C[C@H](N)[C@H](O)[C@H](C)O1 [DOXORUBICIN]	1	0.9	0.8	
Cc1ccc(CN2C(=O)[C@@H]3CS[C@]4(C(=O)N(C)c5ccccc54)N3C2=O)cc1	31.8	10.7	16.8	
O=C1[C@@H]2CS[C@]3(C(=O)N(C(=O)c4ccc(Cl)cc4)c4ccccc43)N2C(=O)N1Cc1ccc(Cl)cc1	3.37	5.01	2.61	
COc1cc(CN2C(=O)[C@@H]3CS[C@]4(C(=O)Nc5ccccc54)N3C2=O)cc(OC)c1OC	4.73	3.8	2.51	
O=C1[C@@H]2CS[C@]3(C(=O)Nc4ccccc43)N2C(=O)N1Cc1ccccc1	10.6	4.8	3.9	
Cc1ccc(C(=O)N2C(=O)[C@]3(SC[C@H]4C(=O)N(Cc5ccc(Cl)cc5)C(=O)N43)c3ccccc32)cc1	2.08	2.5	2.01	
CCCC(=O)N1C(=O)[C@]2(SC[C@H]3C(=O)N(Cc4ccc(Cl)cc4)C(=O)N32)c2ccccc21	2.04	2.01	2.1	
CC1(C)CCC(N2C(=O)[C@@H]3CS[C@]4(C(=O)Nc5ccccc54)N3C2=O)CC1	7.07	4.22	2.61	
Cc1ccc(CN2C(=O)[C@@H]3CS[C@]4(C(=O)Nc5ccc(C)cc54)N3C2=O)cc1	3.39	3.01	2.77	
